Results: ChEMBL document CHEMBL3425484, “Novel N-benzenesulfonyl sophocarpinol derivatives as coxsackie B virus inhibitors” (ACS Med Chem Lett, 2015)

Legend:
Coxsackievirus [1] = assay: Antiviral activity against Coxsackievirus B3 infected in african green monkey Vero cells assessed as reduction in viral-induced cytopathic effect; format: functional, organism-based
Method in brief: (§1)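 Vero (African green monkey kidney) cells were infected with the CVB subtype and scored by viral cytopathogenic effect (CPE) reduction, with ribavirin as the positive control. IC50 is the concentration that inhibits CVB growth by 50%.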

[2] = Cytotoxicity against african green monkey Vero cells assessed as inhibition of cell growth after 24 hrs by CPE assay; format: cell-based; settings: chlorocebus sabaeus, read-out: TC50
[3] = Selectivity index, ratio of TC50 for african green monkey Vero cells to IC50 for Coxsackievirus B3 infected in african green monkey Vero cells; format: toxicity, cell-based; settings: read-out: Selectivity Index
Method in brief: (§2)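 SI is calculated as TC50 (50% inhibition of Vero cell growth) divided by IC50 (50% inhibition of the respective CVB subtype's growth, from the CPE assay in Vero cells, ribavirin as positive control).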

Coxsackievirus [4] = assay: Antiviral activity against Coxsackievirus B1 infected in african green monkey Vero cells assessed as reduction in viral-induced cytopathic effect; format: functional, organism-based; method in brief: as §1
[5] = Selectivity index, ratio of TC50 for african green monkey Vero cells to IC50 for Coxsackievirus B6 infected in african green monkey Vero cells; format: toxicity, cell-based; settings: read-out: Selectivity Index; method in brief: as §2
Coxsackievirus [6] = assay: Antiviral activity against Coxsackievirus B2 infected in african green monkey Vero cells assessed as reduction in viral-induced cytopathic effect; format: functional, organism-based; method in brief: as §1
Coxsackievirus [7] = assay: Antiviral activity against Coxsackievirus B6 infected in african green monkey Vero cells assessed as reduction in viral-induced cytopathic effect; format: functional, organism-based; method in brief: as §1
[8] = Selectivity index, ratio of TC50 for african green monkey Vero cells to IC50 for Coxsackievirus B1 infected in african green monkey Vero cells; format: toxicity, cell-based; settings: read-out: Selectivity Index; method in brief: as §2
[9] = Selectivity index, ratio of TC50 for african green monkey Vero cells to IC50 for Coxsackievirus B2 infected in african green monkey Vero cells; format: toxicity, cell-based; settings: read-out: Selectivity Index; method in brief: as §2
Coxsackievirus [10] = assay: Antiviral activity against Coxsackievirus B5 infected in african green monkey Vero cells assessed as reduction in viral-induced cytopathic effect; format: functional, organism-based; method in brief: as §1

SMILES | IC50 (Coxsackievirus [1]) [µM] | CC50 at 24 h [2] [µM] | selectivity ratio [3] | other results
N#Cc1ccccc1S(=O)(=O)N1C[C@@H]2CCCN3CCC[C@@H]([C@H]23)[C@H]1/C=C/CC(=O)O | 22.7 | 466 | 20.5 | 
N#Cc1cccc(S(=O)(=O)N2C[C@@H]3CCCN4CCC[C@@H]([C@H]34)[C@H]2/C=C/CC(=O)O)c1 | 13.1 | 466 | 35.5 | 
O=C(O)C/C=C/[C@@H]1[C@H]2CCCN3CCC[C@@H](CN1S(=O)(=O)c1ccc(C(F)(F)F)cc1)[C@@H]23 | 33.7 | 1470 | 43.6 | 
O=C(O)C/C=C/[C@@H]1[C@H]2CCCN3CCC[C@@H](CN1S(=O)(=O)c1ccccc1C(F)(F)F)[C@@H]23 | 11.1 | 393 | 35.4 | 
COC(=O)C/C=C/[C@@H]1[C@H]2CCCN3CCC[C@@H](CN1S(=O)(=O)c1cccc(C#N)c1)[C@@H]23 | 7.3 | 72.4 | 9.9 | 
COC(=O)C/C=C/[C@@H]1[C@H]2CCCN3CCC[C@@H](CN1S(=O)(=O)c1ccccc1C#N)[C@@H]23 | 8.92 | 80.3 | 9 | 
COC(=O)C/C=C/[C@@H]1[C@H]2CCCN3CCC[C@@H](CN1S(=O)(=O)c1ccccc1C(F)(F)F)[C@@H]23 | 11.9 | 38.1 | 3.2 | 
N#Cc1ccccc1S(=O)(=O)N1C[C@@H]2CCCN3CCC[C@@H]([C@H]23)[C@H]1C/C=C/C(=O)O | > 155 | 466 |  | 
N#Cc1ccc(S(=O)(=O)N2C[C@@H]3CCCN4CCC[C@@H]([C@H]34)[C@H]2C/C=C/C(=O)O)cc1 | 29.9 | > 466 | > 15.7 | 
O=C(O)/C=C/C[C@@H]1[C@H]2CCCN3CCC[C@@H](CN1S(=O)(=O)c1ccccc1C(F)(F)F)[C@@H]23 | 27.2 | 424 | 15.6 | 
COC(=O)C/C=C\[C@@H]1[C@H]2CCCN3CCC[C@@H](CN1S(=O)(=O)c1ccccc1C#N)[C@@H]23 | 4.21 | 289 | 68.7 | 
COC(=O)C/C=C\[C@@H]1[C@H]2CCCN3CCC[C@@H](CN1S(=O)(=O)c1ccc(C#N)cc1)[C@@H]23 | 8.04 | 292 | 36.3 | 
COC(=O)C/C=C\[C@@H]1[C@H]2CCCN3CCC[C@@H](CN1S(=O)(=O)c1cccc(C(F)(F)F)c1)[C@@H]23 | 2.24 | 198 | 88.3 | 
COC(=O)C/C=C\[C@@H]1[C@H]2CCCN3CCC[C@@H](CN1S(=O)(=O)c1ccc(C(F)(F)F)cc1)[C@@H]23 | 8.17 | 54.7 | 6.7 | 
COC(=O)C/C=C\[C@@H]1[C@H]2CCCN3CCC[C@@H](CN1S(=O)(=O)c1ccccc1[N+](=O)[O-])[C@@H]23 | 5.23 | 481 | 92.1 | 
COC(=O)C/C=C\[C@@H]1[C@H]2CCCN3CCC[C@@H](CN1S(=O)(=O)c1cccc([N+](=O)[O-])c1)[C@@H]23 | 9.24 | 112 | 12.1 | 
COC(=O)C/C=C\[C@@H]1[C@H]2CCCN3CCC[C@@H](CN1S(=O)(=O)c1ccc([N+](=O)[O-])cc1)[C@@H]23 | 7.02 | 186 | 26.4 | 
COC(=O)C/C=C\[C@@H]1[C@H]2CCCN3CCC[C@@H](CN1S(=O)(=O)c1cc(Br)c(Br)s1)[C@@H]23 | 1.19 | 21.1 | 17.7 | 
N#Cc1ccccc1S(=O)(=O)N1C[C@@H]2CCCN3CCC[C@@H]([C@H]23)[C@H]1/C=C\CC(=O)O | 27.6 | 430 | 15.6 | 
N#Cc1cccc(S(=O)(=O)N2C[C@@H]3CCCN4CCC[C@@H]([C@H]34)[C@H]2/C=C\CC(=O)O)c1 | 17.4 | 745 | 42.7 | 
N#Cc1ccc(S(=O)(=O)N2C[C@@H]3CCCN4CCC[C@@H]([C@H]34)[C@H]2/C=C\CC(=O)O)cc1 | 52.4 | 745 | 14.2 | 

SMILES | IC50 (Coxsackievirus [1]) [µM] | CC50 at 24 h [2] [µM] | selectivity ratio [3] | other results
O=C(O)C/C=C\[C@@H]1[C@H]2CCCN3CCC[C@@H](CN1S(=O)(=O)c1ccc(C(F)(F)F)cc1)[C@@H]23 | 18.6 | 272 | 14.7 | 
O=C(O)C/C=C\[C@@H]1[C@H]2CCCN3CCC[C@@H](CN1S(=O)(=O)c1ccccc1[N+](=O)[O-])[C@@H]23 | 16.2 | 595 | 36.8 | 
O=C(O)C/C=C\[C@@H]1[C@H]2CCCN3CCC[C@@H](CN1S(=O)(=O)c1cccc([N+](=O)[O-])c1)[C@@H]23 | 63.6 | 445 | 7 | 
O=C(O)C/C=C\[C@@H]1[C@H]2CCCN3CCC[C@@H](CN1S(=O)(=O)c1ccc([N+](=O)[O-])cc1)[C@@H]23 | 49.8 | 309 | 6.2 | 
O=C(O)C/C=C\[C@@H]1[C@H]2CCCN3CCC[C@@H](CN1S(=O)(=O)c1cc(Br)c(Br)s1)[C@@H]23 | 53.1 | 191 | 3.6 | 
N#Cc1cccc(S(=O)(=O)N2C[C@@H]3CCCN4CCC[C@@H]([C@H]34)[C@H]2/C=C\CCO)c1 | 5.47 | 148 | 27 | 
O=S(=O)(c1cccc(C(F)(F)F)c1)N1C[C@@H]2CCCN3CCC[C@@H]([C@H]23)[C@H]1/C=C\CCO | 15 | 93.5 | 6.2 | 
O=S(=O)(c1ccc(C(F)(F)F)cc1)N1C[C@@H]2CCCN3CCC[C@@H]([C@H]23)[C@H]1/C=C\CCO | 4.17 | 93.5 | 22.4 | 
O=[N+]([O-])c1ccc(S(=O)(=O)N2C[C@@H]3CCCN4CCC[C@@H]([C@H]34)[C@H]2/C=C\CCO)cc1 | 17 | 265 | 15.6 | 
COC(=O)CCC[C@@H]1[C@H]2CCCN3CCC[C@@H](CN1S(=O)(=O)c1cccc(C#N)c1)[C@@H]23 | 11.7 | 288 | 24.6 | 
COC(=O)CCC[C@@H]1[C@H]2CCCN3CCC[C@@H](CN1S(=O)(=O)c1ccc(C(F)(F)F)cc1)[C@@H]23 | 2.54 | 73.4 | 28.9 | 
COC(=O)CCC[C@@H]1[C@H]2CCCN3CCC[C@@H](CN1S(=O)(=O)c1ccccc1[N+](=O)[O-])[C@@H]23 | 23.9 | 399 | 16.7 | 
COC(=O)CCC[C@@H]1[C@H]2CCCN3CCC[C@@H](CN1S(=O)(=O)c1cccc([N+](=O)[O-])c1)[C@@H]23 | 3.51 | 68.9 | 19.7 | 
COC(=O)CCC[C@@H]1[C@H]2CCCN3CCC[C@@H](CN1S(=O)(=O)c1cccc(C(F)(F)F)c1)[C@@H]23 | 1.98 | 193 | 92.4 | IC50 (Coxsackievirus [4]): 1.28 µM; selectivity ratio [5]: 139; IC50 (Coxsackievirus [6]): 7.61 µM; IC50 (Coxsackievirus [7]): 0.44 µM; selectivity ratio [8]: 144; selectivity ratio [9]: 16.7
N#Cc1cccc(S(=O)(=O)N2C[C@@H]3CCCN4CCC[C@@H]([C@H]34)[C@H]2CCCC(=O)O)c1 | 82.3 | 428 | 5.2 | 
O=C(O)CCC[C@@H]1[C@H]2CCCN3CCC[C@@H](CN1S(=O)(=O)c1ccc(C(F)(F)F)cc1)[C@@H]23 | 75.4 | 392 | 5.2 | 
O=C(O)CCC[C@@H]1[C@H]2CCCN3CCC[C@@H](CN1S(=O)(=O)c1ccccc1[N+](=O)[O-])[C@@H]23 | 78.9 | 410 | 5.2 | 
N#Cc1cccc(S(=O)(=O)N2C[C@@H]3CCCN4CCC[C@@H]([C@H]34)[C@H]2CCCCO)c1 | 11.3 | 147 | 13 | 
O=S(=O)(c1ccc(C(F)(F)F)cc1)N1C[C@@H]2CCCN3CCC[C@@H]([C@H]23)[C@H]1CCCCO | 6.55 | 233 | 35.5 | 
O=[N+]([O-])c1ccccc1S(=O)(=O)N1C[C@@H]2CCCN3CCC[C@@H]([C@H]23)[C@H]1CCCCO | 35.7 | 244 | 6.8 | 
NC(=O)c1ncn([C@@H]2O[C@H](CO)[C@@H](O)[C@H]2O)n1 [RIBAVIRIN] | 695 | 8200 |  | IC50 (Coxsackievirus [4]): 1950 µM; IC50 (Coxsackievirus [10]): 911 µM; IC50 (Coxsackievirus [6]): 2100 µM; IC50 (Coxsackievirus [7]): 1710 µM
